Data taken from ChEMBL document CHEMBL1126083, “Novel functional M1 selective muscarinic agonists. Synthesis and structure-activity relationships of 3-(1,2,5-thiadiazolyl)-1,2,5,6-tetrahydro-1-methylpyridines ” (J Med Chem, 1992).

How the values were obtained:
[1] = target: T1, Muscarinic acetylcholine receptor M1 (Rattus norvegicus, UniProt P08482); test: In vitro binding affinity against Muscarinic acetylcholine receptor M1 from rat hippocampus, using [3H]oxotremorine-M (Oxo-M) as radioligand.; type: tissue-based; conditions: in the assay text read “cerebral cortex” for “hippocampus”
T1 sequence (P08482 whole entry): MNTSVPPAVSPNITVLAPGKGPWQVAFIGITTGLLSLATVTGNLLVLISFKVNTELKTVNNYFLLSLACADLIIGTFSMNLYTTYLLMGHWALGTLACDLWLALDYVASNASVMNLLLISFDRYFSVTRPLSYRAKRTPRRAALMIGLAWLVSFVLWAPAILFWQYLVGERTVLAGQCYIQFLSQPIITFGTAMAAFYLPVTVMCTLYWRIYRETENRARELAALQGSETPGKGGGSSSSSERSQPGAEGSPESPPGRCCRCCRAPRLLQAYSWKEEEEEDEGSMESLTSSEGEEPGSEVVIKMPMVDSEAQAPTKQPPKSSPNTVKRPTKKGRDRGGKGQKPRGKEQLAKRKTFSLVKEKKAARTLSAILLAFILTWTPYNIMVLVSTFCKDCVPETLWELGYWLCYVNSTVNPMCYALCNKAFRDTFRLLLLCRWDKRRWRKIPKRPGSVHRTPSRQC
Procedure, shortened: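 Rat cortex (fresh, male Wistar) homogenized in 20 mM Hepes pH 7.4, spun 15 min at 4000g, and washed three times. Homogenate incubated with [3H]Oxo-M (1.0 nM final) for 30 min at 25 °C. […] Filtered and counted by scintillation. IC50 from at least four concentrations in triplicate, fitted by the Hill equation.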

Cavia porcellus [2] = organism: Cavia porcellus; test: In vitro inhibition of force of contraction in guinea pig atria.; type: functional
[3] = target: T1, Muscarinic acetylcholine receptor M1; test: In vitro binding affinity against Muscarinic acetylcholine receptor M1 from rat hippocampus, using [3H]pirenzepine (Pz) as radioligand.; type: tissue-based
Cavia porcellus [4] = organism: Cavia porcellus; test: In vitro inhibition of maximum force of contraction in guinea pig atria.; type: functional
Oryctolagus cuniculus [5] = organism: Oryctolagus cuniculus; test: In vitro inhibition of maximum twitch height in electrically stimulated rabbit vas deferens.; type: functional
Procedure, shortened: (§1)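 Vasa deferentia taken from rabbits under pentobarbital (60 mg/kg i.v.), held at 0.75 g tension and equilibrated ≥30 min. Field-stimulated at 0.5 ms, 40 V, 0.05 Hz. Cumulative concentration–effect curves run on prostatic and epididymal tissues, 3–5 preparations per concentration.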

[6] = target: T1, Muscarinic acetylcholine receptor M1; test: In vitro binding affinity against muscarinic acetylcholine receptor M1 from rat cerebral cortex, using [3H]oxotremorine-M (Oxo-M) as radioligand
Oryctolagus cuniculus [7] = organism: Oryctolagus cuniculus; test: In vitro inhibition of twitch height in electrically stimulated rabbit vas deferens; type: functional; procedure, shortened: as §1
[8] = target: T1, Muscarinic acetylcholine receptor M1; test: In vitro binding affinity against muscarinic acetylcholine receptor M1 from rat hippocampus, using [3H]pirenzepine (Pz) as radioligand; type: tissue-based

CCCc1nsnc1C1=CCCN(C)C1.O=C(O)C(=O)O showed an IC50 [1] of 80 nM, an IC30 (Cavia porcellus [2]) of over 75000 nM and an IC50 [3] of 84 nM. For the same compound, the Inhibition (Cavia porcellus [4]) was 7% and the Inhibition (Oryctolagus cuniculus [5]) was 13%.

With C[N+](C)(C)CC#CCOC(=O)Nc1cccc(Cl)c1.[Cl-] the IC30 (Cavia porcellus [2]) was over 100000 nM, the Inhibition (Cavia porcellus [4]) was 0% and the IC50 [6] was 355 nM. It also gave an IC50 (Oryctolagus cuniculus [7]) of 659 nM, an IC50 [8] of 955 nM and an Inhibition (Oryctolagus cuniculus [5]) of 91%.

CCCOc1nsnc1C1=CCCN(C)C1.O=C(O)C(=O)O showed an IC30 (Cavia porcellus [2]) of 90 nM, an Inhibition (Cavia porcellus [4]) of 100% and an IC50 [6] of 1.6 nM. For the same compound, the IC50 [8] was 18 nM and the Inhibition (Oryctolagus cuniculus [5]) was 25%.

Compound CCCC(C)COc1nsnc1C1=CCCN(C)C1.O=C(O)/C=C/C(=O)O (centres undefined) has an IC30 (Cavia porcellus [2]) of over 75000 nM, an Inhibition (Cavia porcellus [4]) of 0% and an IC50 [6] of 13 nM. It also gave an IC50 [8] of 9 nM and an Inhibition (Oryctolagus cuniculus [5]) of 32%.

With CCCCCCNc1nsnc1C1=CCCN(C)C1 the IC30 (Cavia porcellus [2]) was 13000 nM, the Inhibition (Cavia porcellus [4]) was 84% and the IC50 [6] was 60 nM. For the same compound, the IC50 (Oryctolagus cuniculus [7]) was 3000 nM, the IC50 [8] was 105 nM and the Inhibition (Oryctolagus cuniculus [5]) was 65%.

Work on CCCCCc1nsnc1C1=CCCN(C)C1.O=C(O)C(=O)O yielded an IC50 [1] of 146 nM, an IC50 [3] of 170 nM and an Inhibition (Cavia porcellus [4]) of 12%. The Inhibition (Oryctolagus cuniculus [5]) was 40%.

With C[N+](C)(C)CCOC(N)=O.[Cl-] [CARBACHOL] the IC30 (Cavia porcellus [2]) was 500 nM, the Inhibition (Cavia porcellus [4]) was 100% and the IC50 (Oryctolagus cuniculus [7]) was 460 nM. It also gave an Inhibition (Oryctolagus cuniculus [5]) of 77%.

CCCCCCCOc1nsnc1C1=CCCN(C)C1.O=C(O)C(=O)O gave an IC30 (Cavia porcellus [2]) of 3900 nM and an Inhibition (Cavia porcellus [4]) of 100%.

For CCCCC(C)Oc1nsnc1C1=CCCN(C)C1.O=C(O)/C=C/C(=O)O (centres undefined), the IC30 (Cavia porcellus [2]) was over 25000 nM, the Inhibition (Cavia porcellus [4]) was 15% and the IC50 [6] was 7 nM. For the same compound, the IC50 (Oryctolagus cuniculus [7]) was 7 nM, the IC50 [8] was 6.9 nM and the Inhibition (Oryctolagus cuniculus [5]) was 79%.

CCCCCCSc1nsnc1C1=CCCN(C)C1.O=C(O)C(=O)O was tested, and the IC50 [1] was 6.5 nM, the IC30 (Cavia porcellus [2]) was 9700 nM and the IC50 [3] was 5 nM. For the same compound, the Inhibition (Cavia porcellus [4]) was 56%, the IC50 (Oryctolagus cuniculus [7]) was 0.001 nM and the Inhibition (Oryctolagus cuniculus [5]) was 92%.

Compound CCCCCCOc1nsnc1C1=CCCN(C)C1.O=C(O)C(=O)O has an IC30 (Cavia porcellus [2]) of over 27000 nM and an Inhibition (Cavia porcellus [4]) of 20%.

CN1CCC=C(c2cnsn2)C1 gave an IC30 (Cavia porcellus [2]) of 10 nM, an Inhibition (Cavia porcellus [4]) of 100% and an IC50 [6] of 2 nM. It also gave an IC50 (Oryctolagus cuniculus [7]) of 26 nM, an IC50 [8] of 145 nM and an Inhibition (Oryctolagus cuniculus [5]) of 59%.

CCC(C)CCOc1nsnc1C1=CCCN(C)C1.O=C(O)/C=C/C(=O)O (centres undefined) gave an IC30 (Cavia porcellus [2]) of over 75000 nM, an Inhibition (Cavia porcellus [4]) of 0% and an IC50 [6] of 10 nM. It also gave an IC50 (Oryctolagus cuniculus [7]) of 47 nM, an IC50 [8] of 8.4 nM and an Inhibition (Oryctolagus cuniculus [5]) of 65%.

Compound CCCCCSc1nsnc1C1=CCCN(C)C1.O=C(O)C(=O)O has an IC30 (Cavia porcellus [2]) of 5400 nM and an Inhibition (Cavia porcellus [4]) of 33%.

Work on CCCCCCCc1nsnc1C1=CCCN(C)C1.O=C(O)C(=O)O yielded an IC30 (Cavia porcellus [2]) of 5400 nM and an Inhibition (Cavia porcellus [4]) of 78%.

CCCCCCCCc1nsnc1C1=CCCN(C)C1.O=C(O)C(=O)O showed an IC50 [1] of 428 nM, an IC30 (Cavia porcellus [2]) of over 75000 nM and an IC50 [3] of 56 nM. It also gave an Inhibition (Cavia porcellus [4]) of 14% and an Inhibition (Oryctolagus cuniculus [5]) of 26%.

Work on CCCCCCCCOc1nsnc1C1=CCCN(C)C1.O=C(O)C(=O)O yielded an IC30 (Cavia porcellus [2]) of over 75000 nM, an Inhibition (Cavia porcellus [4]) of 0% and an IC50 [6] of 30 nM. For the same compound, the IC50 [8] was 40 nM and the Inhibition (Oryctolagus cuniculus [5]) was 0%.

CCCCSc1nsnc1C1=CCCN(C)C1.O=C(O)C(=O)O gave an IC30 (Cavia porcellus [2]) of 100 nM, an Inhibition (Cavia porcellus [4]) of 45% and an IC50 [6] of 1.7 nM. It also gave an IC50 (Oryctolagus cuniculus [7]) of 0.003 nM, an IC50 [8] of 1.3 nM and an Inhibition (Oryctolagus cuniculus [5]) of 83%.

For CN1CCC=C(c2nsnc2Cl)C1, the IC30 (Cavia porcellus [2]) was 29400 nM and the Inhibition (Cavia porcellus [4]) was 67%.

Work on CCCSc1nsnc1C1=CCCN(C)C1.O=C(O)C(=O)O yielded an IC30 (Cavia porcellus [2]) of 50 nM, an Inhibition (Cavia porcellus [4]) of 100% and an IC50 [6] of 0.9 nM. For the same compound, the IC50 [8] was 4 nM and the Inhibition (Oryctolagus cuniculus [5]) was 42%.

CCCCCC[S+]([O-])c1nsnc1C1=CCCN(C)C1 (centres undefined) showed an IC30 (Cavia porcellus [2]) of 25000 nM, an Inhibition (Cavia porcellus [4]) of 45% and an IC50 [6] of 109 nM. For the same compound, the IC50 (Oryctolagus cuniculus [7]) was 48 nM, the IC50 [8] was 860 nM and the Inhibition (Oryctolagus cuniculus [5]) was 80%.

In the case of CCCCCOc1nsnc1C1=CCCN(C)C1.O=C(O)C(=O)O, the IC30 (Cavia porcellus [2]) is reported as 2800 nM and the Inhibition (Cavia porcellus [4]) is reported as 43%.

With CCCCCCCSc1nsnc1C1=CCCN(C)C1.O=C(O)C(=O)O the IC30 (Cavia porcellus [2]) was 7500 nM, the Inhibition (Cavia porcellus [4]) was 40% and the IC50 [6] was 3 nM. For the same compound, the IC50 (Oryctolagus cuniculus [7]) was 108 nM, the IC50 [8] was 12 nM and the Inhibition (Oryctolagus cuniculus [5]) was 63%.

CCCCCCS(=O)(=O)c1nsnc1C1=CCCN(C)C1 was tested, and the IC30 (Cavia porcellus [2]) was 5500 nM, the Inhibition (Cavia porcellus [4]) was 76% and the IC50 [6] was 29 nM. It also gave an IC50 (Oryctolagus cuniculus [7]) of 43 nM, an IC50 [8] of 62 nM and an Inhibition (Oryctolagus cuniculus [5]) of 73%.

With CCSc1nsnc1C1=CCCN(C)C1.O=C(O)C(=O)O the IC30 (Cavia porcellus [2]) was 70 nM, the Inhibition (Cavia porcellus [4]) was 100% and the IC50 [6] was 1.9 nM. It also gave an IC50 (Oryctolagus cuniculus [7]) of 22 nM, an IC50 [8] of 18 nM and an Inhibition (Oryctolagus cuniculus [5]) of 71%.

CCOc1nsnc1C1=CCCN(C)C1.O=C(O)C(=O)O gave an IC30 (Cavia porcellus [2]) of over 75000 nM, an Inhibition (Cavia porcellus [4]) of 0% and an IC50 [6] of 5.7 nM. For the same compound, the IC50 [8] was 48 nM and the Inhibition (Oryctolagus cuniculus [5]) was 43%.

COC(=O)C1=CCCN(C)C1 [ARECOLINE] was tested, and the IC30 (Cavia porcellus [2]) was 600 nM and the Inhibition (Cavia porcellus [4]) was 100%.

Work on CC(C)CCCOc1nsnc1C1=CCCN(C)C1.O=C(O)/C=C\C(=O)O yielded an IC30 (Cavia porcellus [2]) of 7300 nM, an Inhibition (Cavia porcellus [4]) of 73% and an IC50 [6] of 8 nM. The IC50 (Oryctolagus cuniculus [7]) was 0.006 nM, the IC50 [8] was 9.7 nM and the Inhibition (Oryctolagus cuniculus [5]) was 86%.

Work on CCCCOc1nonc1C1=CCCN(C)C1 yielded an IC30 (Cavia porcellus [2]) of over 70000 nM, an Inhibition (Cavia porcellus [4]) of 0% and an IC50 [6] of 24 nM. For the same compound, the IC50 [8] was 345 nM and the Inhibition (Oryctolagus cuniculus [5]) was 12%.

CCCCCCCCSc1nsnc1C1=CCCN(C)C1.O=C(O)C(=O)O showed an IC50 [1] of 140 nM, an IC30 (Cavia porcellus [2]) of over 72000 nM and an IC50 [3] of 49 nM. It also gave an Inhibition (Cavia porcellus [4]) of 5% and an Inhibition (Oryctolagus cuniculus [5]) of 42%.

Work on CCCCOc1nsnc1C1=CCCN(C)C1.O=C(O)C(=O)O yielded an IC30 (Cavia porcellus [2]) of 200 nM and an Inhibition (Cavia porcellus [4]) of 71%.

Work on CCCCCCOc1nonc1C1=CCCN(C)C1 yielded an IC30 (Cavia porcellus [2]) of over 70000 nM, an Inhibition (Cavia porcellus [4]) of 0% and an IC50 [6] of 84 nM. It also gave an IC50 (Oryctolagus cuniculus [7]) of 10000 nM, an IC50 [8] of 277 nM and an Inhibition (Oryctolagus cuniculus [5]) of 47%.

Work on CSc1nsnc1C1=CCCN(C)C1.O=C(O)C(=O)O yielded an IC30 (Cavia porcellus [2]) of 300 nM, an Inhibition (Cavia porcellus [4]) of 100% and an IC50 [6] of 2.3 nM. It also gave an IC50 (Oryctolagus cuniculus [7]) of 3 nM, an IC50 [8] of 43 nM and an Inhibition (Oryctolagus cuniculus [5]) of 70%.

COc1nsnc1C1=CCCN(C)C1.O=C(O)C(=O)O was tested, and the IC30 (Cavia porcellus [2]) was 1100 nM, the Inhibition (Cavia porcellus [4]) was 50% and the IC50 [6] was 22 nM. It also gave an IC50 (Oryctolagus cuniculus [7]) of 364 nM, an IC50 [8] of 148 nM and an Inhibition (Oryctolagus cuniculus [5]) of 47%.
